Screening data deposited in PubChem by Johns Hopkins Ion Channel Center.
TRPC6 inhibitor – blocks the mouse TRPC6 cation channel. HEK293-TRPC6, membrane potential dye, ACh-evoked depolarization; stronger effect = lower value. Q61143. 1.1% of 310,000 active. B-score at 10 µM. AID 2553;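 active = B-score under library mean minus 3 SD, initial fluorescence not abnormally high, positive integrated signal ratio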;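 also: B-score derived from integrated fluorescence ratio over the kinetic read; more negative B-score means stronger inhibition of depolarization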
TRPC4 block – TRPC4 (mouse) channel inhibition. Q9QUQ5. HEK293 TRPC4beta/mu-opioid, DAMGO-evoked Fluo4 calcium flux; stronger effect = lower value. B-score at 10 µM. 0.39% of 300,000 active;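 active = B-score over 3 SD under the library average, no early fluorescence shift, positive overall ratio signal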
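System: stable TRPC4beta/mu-opioid receptor HEK293 cells; Dosing: single-point compound dosing; Measured by: Fluo4 Ca2+ flux fluorescence; Read-out basis: per-well B score of integrated baseline-normalized Fluo4 ratio.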
TRPC4 agonist – opens the mouse TRPC4 cation channel; Q9QUQ5; HEK293 TRPC4beta/mu-opioid, Fluo4 calcium fluorescence; stronger effect = higher value; B-score at 10 µM; 0.49% of 310,000 active; AID 2237;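 active = B-score above 5 SD of library B-scores, and initial fluorescence ratio not above library mean plus 5 SD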;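 also: positive B-score marks a calcium rise read as TRPC4 activation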
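System – HEK293 cells stably co-expressing mouse TRPC4beta and mu-opioid receptor · Signal – Fluo4 calcium-sensitive dye fluorescence, kinetic, 1 Hz baseline · Benchmarks – buffer (low) and maximal DAMGO (high) · Read-out – B score of integrated fluorescence ratio per well · Incubation – dye loading 45 min room temperature, 110 s kinetic read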
TRPC6 act – mouse TRPC6 channel activation; B-score at 10 µM; 0.13% of 310,000 active; HEK293-TRPC6 membrane potential dye fluorescence; stronger effect = higher value; Q61143;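 active = B-score of the integrated fluorescence ratio above library mean plus 3 SD, and starting fluorescence ratio within library mean plus 5 SD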;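 also: higher score means more depolarization so channel activation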
TRPC4 potent – TRPC4 (mouse) allosteric potentiation; Q9QUQ5; HEK293 TRPC4beta/mu-opioid, DAMGO EC20, Fluo-4 Ca2+ flux; stronger effect = higher value; B-score at 10 µM; 0.42% of 310,000 active; AID 2227;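 active = B-score of calcium response area above 5 SD of library B-scores, with initial fluorescence ratio within 5 SD of library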;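 also: B-score of integrated fluorescence ratio over time as area under calcium response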
TRPC4 spec 2 – mouse TRPC4 off-target activity of TRPC6 inhibitors, second screen; shares compounds with TRPC6 inhibitor; HEK293 TRPC4/MOR, membrane potential dye fluorescence; channel activated by saturating DAMGO dose; inhibition, % at 10 µM; 42% of 920 active; AID 2776;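 active = compounds whose fluorescence signal differed from control wells by over 3 SD, either direction, in both duplicate plates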
TRPC4 spec – selectivity of TRPC6 inhibitors: effect on mouse TRPC4. 61% of 920 active. shares compounds with TRPC6 inhibitor. HEK293 TRPC4/mu-opioid, membrane potential fluorescence. activity change, negative = inhibition, % at 10 µM;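 active = rise or fall in signal beyond 3 SD of buffer-only wells in both replicate plates, either sign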;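 also: integrated kinetic ratio of fluorescence range over baseline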
HEK293 MPD ctr 2-1 – second counter-screen for TRPC6 inhibitors: parental HEK293 cells; 31% of 920 active; signal change vs control, % at 10 µM; parental HEK293 membrane potential dye fluorescence; maximal acetylcholine challenge after compound addition; AID 2779; shares compounds with TRPC6 inhibitor;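 active = membrane potential signal moving either way by over 3 SD of the maximum-effect control, in both duplicate plates, meaning non-specific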
HEK293 MPD ctr-1 – checks TRPC6 inhibitor effects in parental HEK293 cells; shares compounds with TRPC6 inhibitor; parental HEK293 membrane potential dye fluorescence; membrane potential signal change, % at 10 µM; 60% of 920 active; AID 2780;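 active = membrane potential signal shifting up or down by more than 3 SD of buffer-only wells, on both duplicate plates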
HEK293 MPD ctr-2 – counter-screen for TRPC6 modulators: effect in parental HEK293 cells; shares compounds with TRPC6 inhibitor; membrane potential dye fluorescence; membrane potential signal change, % at 10 µM; 51% of 2,400 active;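 active = membrane potential signal moves up or down beyond 5 SD from buffer-only wells, on both duplicate plates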
HEK293 MPD ctr 2-2 – second check of TRPC6 modulator effects in parental HEK293 cells | shares compounds with TRPC6 inhibitor | membrane potential dye fluorescence; after compound, maximal acetylcholine stimulation | inhibition, % at 10 µM | 14% of 2,400 active | AID 488926;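 active = membrane potential signal drops by more than 5 SD from the mean control signal, in both duplicate plates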;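 also: plate controls were acetylcholine ECmax control wells for no effect and buffer only wells for full effect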
TRPC4/MOR mod – tests whether TRPC6 modulators also affect mouse TRPC4; shares compounds with TRPC6 inhibitor; HEK293 TRPC4/mu-opioid, membrane potential fluorescence; percent change from control (negative = decrease, positive = increase), % at 10 µM; 69% of 2,400 active; AID 488927;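 active = membrane potential signal moved up or down beyond 5 SD of buffer control wells, in both duplicate plates, actives on both sides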;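 also: plate controls were assay buffer wells for no effect and DAMGO maximal-effect wells for full effect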
TRPC4/MOR inh 2 – mouse TRPC4 off-target activity of TRPC6 modulators, second screen. shares compounds with TRPC6 inhibitor. HEK293 TRPC4/mu-opioid, membrane potential dye fluorescence; stimulated with maximal-effect DAMGO. inhibition, % at 10 µM. 55% of 2,400 active. AID 488928;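 active = drop in membrane potential signal beyond 5 SD of the control wells in both duplicate plates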;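 also: TRPC4 counter screen for TRPC6 hits run under conditions tuned for TRPC6 not TRPC4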
TRPC6 block conf – confirmation of mouse TRPC6 inhibitors; shares compounds with TRPC6 inhibitor; HEK293-TRPC6, membrane potential dye, ACh-evoked depolarization; inhibition, % at 10 µM; 43% of 3,300 active; AID 488960;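 active = fluorescence ratio falls more than 5 SD below the full-stimulation control mean, in both duplicate runs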;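 also: integrated fluorescence ratio of peak minus minimum over baseline after agonist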
TRPC6 act conf – mouse TRPC6 activator confirmation | AID 488961 | activation, % at 10 µM | HEK293-TRPC6 membrane potential dye fluorescence, FDSS | 11% of 2,800 active | shares compounds with TRPC6 inhibitor;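 active = ratio signal rise beyond 5 SD above unstimulated control wells' mean, seen in both duplicate runs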;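 also: plate controls were buffer EC0 wells for no effect and acetylcholine ECmax response for full effect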
* hit, by the source's call. An excerpt weighted towards active compounds, which were near 2.3% of everything screened.

Results for O=C(c1ccc(COCC(F)(F)F)o1)N1CCCC1 ?
TRPC6 inhibitor: inactive; TRPC4 block: inactive; TRPC4 agonist: inactive; TRPC6 act: inactive; TRPC4 potent: inactive

How did C[N+]1(C)CCCC(OC(=O)C(O)(c2ccccc2)c2ccccc2)C1 (stereo unspecified) do in these assays?
TRPC6 inhibitor: -13*; TRPC4 block: inactive; TRPC4 agonist: inactive; TRPC6 act: inactive; TRPC4 potent: inactive; TRPC4 spec 2: inactive; TRPC4 spec: inactive; HEK293 MPD ctr 2-1: -23%*; HEK293 MPD ctr-1: inactive; TRPC6 block conf: 94%*; TRPC6 act conf: inactive

How did Cc1cc(C)c(S(=O)(=O)c2cccc(Br)c2C)c(Cl)n1 do in these assays?
TRPC6 inhibitor: inactive; TRPC4 block: inactive; TRPC4 agonist: inactive; TRPC6 act: inactive; TRPC4 potent: inactive

Results for COC(=O)c1cc(C#N)c(Oc2ccccc2)nc1C ?
TRPC6 inhibitor: inactive; TRPC4 block: inactive; TRPC4 agonist: inactive; TRPC6 act: inactive; TRPC4 potent: inactive

How did C/C(N)=C(/C#N)C(=O)COC(=O)CC1CCCC1 do in these assays?
TRPC6 inhibitor: inactive; TRPC4 block: inactive; TRPC4 agonist: inactive; TRPC6 act: inactive; TRPC4 potent: inactive

How did Cc1nc(-c2ccccc2)sc1C(=O)O do in these assays?
TRPC6 inhibitor: inactive; TRPC4 block: inactive; TRPC4 agonist: inactive; TRPC6 act: inactive; TRPC4 potent: inactive

Results for Cc1cc(C)cc(NC(=O)CCn2cnc3cc(C)c(C)cc32)c1 ?
TRPC6 inhibitor: inactive; TRPC4 block: inactive; TRPC4 agonist: inactive; TRPC6 act: inactive; TRPC4 potent: inactive

Results for Cc1ccc(NCc2nnc(SCC(=O)Nc3ccccc3)n2CC2CCCO2)c(C)c1 (stereo unspecified) ?
TRPC6 inhibitor: inactive; TRPC4 block: inactive; TRPC4 agonist: inactive; TRPC6 act: inactive; TRPC4 potent: inactive

What do the screens show for `Cc1c(CCOC(=O)c2ccc([N+](=O)[O-])cc2)sc[n+]1CC(=O)c1ccccc1`?
TRPC6 inhibitor: -7.4*; TRPC4 block: -6*; TRPC4 agonist: inactive; TRPC6 act: inactive; TRPC4 potent: inactive; HEK293 MPD ctr-2: -262%*; HEK293 MPD ctr 2-2: inactive; TRPC4/MOR mod: -40%*; TRPC4/MOR inh 2: 36%*; TRPC6 block conf: 40%*; TRPC6 act conf: inactive

What do the screens show for `Cc1cc(=O)n2c3ccccc3n(CC(O)CN3CCN(CCO)CC3)c2c1C#N` (stereo unspecified)?
TRPC6 inhibitor: inactive; TRPC4 block: inactive; TRPC4 agonist: inactive; TRPC6 act: inactive; TRPC4 potent: inactive

Results for Cn1c(-c2ccc(F)cc2)cnc1NCc1ccccc1F ?
TRPC6 inhibitor: inactive; TRPC4 block: inactive; TRPC4 agonist: inactive; TRPC6 act: inactive; TRPC4 potent: inactive

What do the screens show for `CCC(=O)Nc1cccc(-c2cnc3ccccc3n2)c1`?
TRPC6 inhibitor: -5.6*; TRPC4 block: inactive; TRPC4 agonist: inactive; TRPC6 act: inactive; TRPC4 potent: inactive; HEK293 MPD ctr-2: inactive; HEK293 MPD ctr 2-2: inactive; TRPC4/MOR mod: inactive; TRPC4/MOR inh 2: inactive; TRPC6 block conf: inactive; TRPC6 act conf: inactive

How did CC(C)c1ccc(S(=O)(=O)N2CCN(C(=O)c3cccc(F)c3)CC2)cc1 do in these assays?
TRPC6 inhibitor: inactive; TRPC4 block: inactive; TRPC4 agonist: inactive; TRPC6 act: 17*; TRPC4 potent: inactive; HEK293 MPD ctr-2: inactive; HEK293 MPD ctr 2-2: inactive; TRPC4/MOR mod: 20%*; TRPC4/MOR inh 2: inactive; TRPC6 act conf: 186%*

How did COc1ccc(CNC(=O)C2CCCN(S(=O)(=O)c3c(C)noc3/C=C/N(C)C)C2)cc1 (stereo unspecified) do in these assays?
TRPC6 inhibitor: inactive; TRPC4 block: inactive; TRPC4 agonist: inactive; TRPC6 act: inactive; TRPC4 potent: inactive

What do the screens show for `NC(=O)c1c(NC(=O)C2c3ccccc3Oc3ccccc32)sc2c1CCCCC2`?
TRPC6 inhibitor: -5.1*; TRPC4 block: inactive; TRPC4 agonist: inactive; TRPC6 act: inactive; TRPC4 potent: inactive; HEK293 MPD ctr-2: inactive; HEK293 MPD ctr 2-2: inactive; TRPC4/MOR mod: inactive; TRPC4/MOR inh 2: inactive; TRPC6 block conf: inactive; TRPC6 act conf: inactive

What do the screens show for `COCCN(CC(=O)NCc1ccccc1)C(=O)CCC(=O)Nc1ccccn1`?
TRPC6 inhibitor: inactive; TRPC4 block: inactive; TRPC4 agonist: inactive; TRPC6 act: inactive; TRPC4 potent: inactive

Results for CCc1occc(=O)c1Oc1cc(NN2CCCCC2)c([N+](=O)[O-])cc1[N+](=O)[O-] ?
TRPC6 inhibitor: -7.4*; TRPC4 block: inactive; TRPC4 agonist: inactive; TRPC6 act: inactive; TRPC4 potent: inactive; TRPC4 spec 2: inactive; TRPC4 spec: inactive; HEK293 MPD ctr 2-1: inactive; HEK293 MPD ctr-1: inactive; TRPC6 block conf: inactive; TRPC6 act conf: inactive
